These results are taken from ChEMBL document CHEMBL5120742, “Multi-target weapons: diaryl-pyrazoline thiazolidinediones simultaneously targeting VEGFR-2 and HDAC cancer hallmarks” (RSC Med Chem, 2021).

Where only a bound is given, the exact number is not on record here.

For data set [1], the target named is T1, Histone deacetylase 4 (Homo sapiens, UniProt P56524). Briefly: Inhibition of recombinant human N-terminal His6-SUMO-tagged C-terminal SII-tagged HDAC4 expressed in Escherichia coli (BL21) DE3 pLysS cells using BocLys(trifluoroacetyl)-AMC as substrate incubated for 30 mins by fluorescence assay. In outline:
(§1)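 Catalytic-domain HDAC4 (His6-SUMO/SII-tagged) and full-length codon-optimized human HDAC8 were expressed in E. coli BL21 DE3 pLysS from pET14b. Both were assayed in a two-step fluorogenic format with Boc-Lys(trifluoroacetyl)-AMC, followed by trypsin development. Compounds were screened first at 50 µM for residual activity.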

Data set [2] concerns the target T2, Histone deacetylase 8 (Homo sapiens, UniProt Q9BY41).
T2 sequence (Q9BY41 whole entry): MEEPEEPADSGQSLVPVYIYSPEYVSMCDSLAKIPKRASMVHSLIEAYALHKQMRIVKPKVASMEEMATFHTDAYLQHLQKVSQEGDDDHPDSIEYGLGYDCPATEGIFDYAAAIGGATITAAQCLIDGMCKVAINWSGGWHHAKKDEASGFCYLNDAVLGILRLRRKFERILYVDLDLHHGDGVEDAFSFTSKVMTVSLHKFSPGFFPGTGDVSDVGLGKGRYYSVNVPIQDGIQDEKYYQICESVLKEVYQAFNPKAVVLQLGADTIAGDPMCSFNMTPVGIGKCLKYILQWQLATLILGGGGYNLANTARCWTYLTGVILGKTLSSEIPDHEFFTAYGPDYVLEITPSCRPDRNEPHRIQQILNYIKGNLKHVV
Briefly: Inhibition of recombinant human N-terminal His6-SUMO-tagged C-terminal SII-tagged HDAC8 expressed in Escherichia coli (BL21) DE3 pLysS cells using BocLys(trifluoroacetyl)-AMC as substrate incubated for 30 mins by fluorescence assay. The method in brief:
as §1

The target of data set [3] is Histone deacetylase 1 (Homo sapiens, UniProt Q13547). The data set can be described thus: Inhibition of recombinant human C-terminal His6-FLAG-tagged HDAC1 (1 to end residues) expressed in sf9 insect cells using Boc-Lys(acetyl)-AMC as substrate incubated for 30 mins by fluorescence assay. The method in brief:
(§2)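 Two-step fluorogenic assay with recombinant HDAC1, 2, 3 or 6. Deacetylation of Boc-Lys(acetyl)-AMC is followed by trypsin conversion of the deacetylated product to a fluorescent signal.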

The target of data set [4] is T3, Protein deacetylase HDAC6 (Homo sapiens, UniProt Q9UBN7).
T3 sequence (Q9UBN7 whole entry): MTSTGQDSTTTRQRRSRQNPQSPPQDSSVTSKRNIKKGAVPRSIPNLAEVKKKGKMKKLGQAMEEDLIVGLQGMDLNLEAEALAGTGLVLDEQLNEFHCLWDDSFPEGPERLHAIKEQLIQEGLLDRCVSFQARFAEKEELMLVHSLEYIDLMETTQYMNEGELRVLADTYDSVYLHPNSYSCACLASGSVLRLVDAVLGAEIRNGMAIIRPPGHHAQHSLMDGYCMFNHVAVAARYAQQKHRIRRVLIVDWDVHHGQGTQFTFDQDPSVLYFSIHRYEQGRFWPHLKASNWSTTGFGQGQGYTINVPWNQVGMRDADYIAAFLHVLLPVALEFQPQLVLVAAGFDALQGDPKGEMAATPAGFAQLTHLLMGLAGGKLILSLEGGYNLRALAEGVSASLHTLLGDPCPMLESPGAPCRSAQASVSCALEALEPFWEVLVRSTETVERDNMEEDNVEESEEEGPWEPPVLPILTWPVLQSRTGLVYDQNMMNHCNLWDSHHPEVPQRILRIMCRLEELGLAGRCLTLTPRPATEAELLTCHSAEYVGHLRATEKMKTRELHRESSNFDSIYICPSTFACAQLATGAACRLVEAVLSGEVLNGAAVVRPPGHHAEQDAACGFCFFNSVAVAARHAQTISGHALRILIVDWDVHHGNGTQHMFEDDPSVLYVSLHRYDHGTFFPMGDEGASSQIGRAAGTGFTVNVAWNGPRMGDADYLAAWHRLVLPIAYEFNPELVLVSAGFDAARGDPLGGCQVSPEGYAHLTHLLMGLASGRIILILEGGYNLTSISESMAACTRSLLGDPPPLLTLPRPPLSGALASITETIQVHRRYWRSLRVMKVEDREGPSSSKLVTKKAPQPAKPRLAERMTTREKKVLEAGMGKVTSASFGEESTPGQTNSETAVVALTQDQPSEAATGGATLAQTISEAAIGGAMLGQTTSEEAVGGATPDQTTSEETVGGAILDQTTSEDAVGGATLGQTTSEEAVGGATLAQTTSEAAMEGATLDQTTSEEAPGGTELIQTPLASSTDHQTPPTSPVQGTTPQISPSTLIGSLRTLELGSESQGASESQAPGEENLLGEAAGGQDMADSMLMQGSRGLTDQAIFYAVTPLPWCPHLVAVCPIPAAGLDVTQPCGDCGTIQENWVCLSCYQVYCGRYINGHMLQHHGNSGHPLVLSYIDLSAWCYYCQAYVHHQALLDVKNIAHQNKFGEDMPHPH
Briefly: Inhibition of recombinant human HDAC6 using Boc-Lys(acetyl)-AMC as substrate incubated for 30 mins by fluorescence assay. In outline: as §2

The target of data set [5] is Vascular endothelial growth factor receptor 2 (Homo sapiens, UniProt P35968). Briefly: Inhibition of human VEGFR2 in HUVEC cells assessed as reduction in VEGFR2 phosphorylation at 10 uM incubated for 30 mins by anti-phospho VEGF Tyr 1175 antibody based assay relative to control. It counts as cell-based. The method in brief: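 HUVECs were seeded at 4000–5000 per well in DMEM with 10% FCS for 12 h, then held 24 h in serum. Compound (10 µM) was added with serum for 30 min at 37 °C. Cells were fixed in 4% formaldehyde and probed with anti-phospho-VEGFR Tyr1175 (1:1000), then an HRP secondary (1:5000). TMB signal was stopped with 2N H2SO4 and read at 450 nm. Percent inhibition is normalized to control.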

Data set [6] can be described thus: Cytotoxicity against HUVEC cells assessed as reduction in cell viability after 96 hrs by MTT assay. Particulars: human. In general terms: Tetrazolium dyes change colour on reduction, which living cells bring about.
The target of data set [7] is T1, Histone deacetylase 4. The data set can be described thus: Binding affinity to recombinant human N-terminal His6-SUMO-tagged C-terminal SII-tagged HDAC4 expressed in Escherichia coli (BL21) DE3 pLysS cells assessed as melting temperature at 100 uM for 15 mins by thermal shift assay. In outline: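 HDAC4 catalytic domain (His6-SUMO/SII, E. coli) at 3 µM was mixed with 100 µM compound in DMSO and held 15 min at 30 °C, then 60 min more at 30 °C. Temperature was stepped by 2 °C with 10 min holds and samples were taken at each step. Samples were centrifuged at 18000g, 4 °C, and the soluble protein was run on SDS-PAGE. Band intensities were fitted to a logistic function, and Tm is the inflection point.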

Sequence of Histone deacetylase 1 (Q13547 whole entry): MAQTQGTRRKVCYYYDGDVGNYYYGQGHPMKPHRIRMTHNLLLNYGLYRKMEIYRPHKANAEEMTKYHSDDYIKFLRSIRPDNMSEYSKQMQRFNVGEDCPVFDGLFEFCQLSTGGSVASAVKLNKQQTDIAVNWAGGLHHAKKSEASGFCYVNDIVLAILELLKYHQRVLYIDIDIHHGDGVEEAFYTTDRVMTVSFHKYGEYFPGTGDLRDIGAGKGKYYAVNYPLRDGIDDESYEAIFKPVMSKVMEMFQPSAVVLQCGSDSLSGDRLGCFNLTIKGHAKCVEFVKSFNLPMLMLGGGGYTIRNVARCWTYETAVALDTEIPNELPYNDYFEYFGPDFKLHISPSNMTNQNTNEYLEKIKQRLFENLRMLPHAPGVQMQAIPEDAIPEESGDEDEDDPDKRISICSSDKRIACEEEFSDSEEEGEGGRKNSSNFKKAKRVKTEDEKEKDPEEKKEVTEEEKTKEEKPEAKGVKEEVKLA
T1 sequence (P56524 whole entry): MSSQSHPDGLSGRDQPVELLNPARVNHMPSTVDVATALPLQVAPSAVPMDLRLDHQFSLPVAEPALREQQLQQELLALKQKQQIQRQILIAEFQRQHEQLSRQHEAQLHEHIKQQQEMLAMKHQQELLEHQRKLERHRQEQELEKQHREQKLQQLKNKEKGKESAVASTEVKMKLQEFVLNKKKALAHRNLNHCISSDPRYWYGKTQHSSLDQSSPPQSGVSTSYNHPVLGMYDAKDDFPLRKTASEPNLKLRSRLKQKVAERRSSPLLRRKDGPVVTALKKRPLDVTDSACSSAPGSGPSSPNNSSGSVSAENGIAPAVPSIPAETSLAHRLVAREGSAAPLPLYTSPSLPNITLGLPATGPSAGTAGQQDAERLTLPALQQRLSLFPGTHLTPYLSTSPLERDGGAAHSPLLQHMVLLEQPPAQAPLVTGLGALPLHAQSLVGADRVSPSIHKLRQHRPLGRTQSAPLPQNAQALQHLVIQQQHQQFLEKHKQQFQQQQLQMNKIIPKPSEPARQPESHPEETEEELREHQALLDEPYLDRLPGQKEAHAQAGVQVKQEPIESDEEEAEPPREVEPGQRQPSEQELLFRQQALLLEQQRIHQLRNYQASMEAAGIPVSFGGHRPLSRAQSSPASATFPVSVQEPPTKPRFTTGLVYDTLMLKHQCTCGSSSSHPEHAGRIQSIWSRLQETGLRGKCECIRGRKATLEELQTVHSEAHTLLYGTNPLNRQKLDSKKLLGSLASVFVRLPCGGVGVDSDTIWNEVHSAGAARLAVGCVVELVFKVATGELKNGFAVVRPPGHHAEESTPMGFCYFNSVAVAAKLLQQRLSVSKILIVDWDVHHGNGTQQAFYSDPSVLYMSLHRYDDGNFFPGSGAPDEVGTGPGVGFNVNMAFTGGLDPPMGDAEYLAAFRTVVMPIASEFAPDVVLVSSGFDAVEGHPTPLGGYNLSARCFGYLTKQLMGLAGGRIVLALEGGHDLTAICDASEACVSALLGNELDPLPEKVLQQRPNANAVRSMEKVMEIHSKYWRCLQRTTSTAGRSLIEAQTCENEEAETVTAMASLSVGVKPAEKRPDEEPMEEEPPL
Sequence of Vascular endothelial growth factor receptor 2 (P35968 whole entry): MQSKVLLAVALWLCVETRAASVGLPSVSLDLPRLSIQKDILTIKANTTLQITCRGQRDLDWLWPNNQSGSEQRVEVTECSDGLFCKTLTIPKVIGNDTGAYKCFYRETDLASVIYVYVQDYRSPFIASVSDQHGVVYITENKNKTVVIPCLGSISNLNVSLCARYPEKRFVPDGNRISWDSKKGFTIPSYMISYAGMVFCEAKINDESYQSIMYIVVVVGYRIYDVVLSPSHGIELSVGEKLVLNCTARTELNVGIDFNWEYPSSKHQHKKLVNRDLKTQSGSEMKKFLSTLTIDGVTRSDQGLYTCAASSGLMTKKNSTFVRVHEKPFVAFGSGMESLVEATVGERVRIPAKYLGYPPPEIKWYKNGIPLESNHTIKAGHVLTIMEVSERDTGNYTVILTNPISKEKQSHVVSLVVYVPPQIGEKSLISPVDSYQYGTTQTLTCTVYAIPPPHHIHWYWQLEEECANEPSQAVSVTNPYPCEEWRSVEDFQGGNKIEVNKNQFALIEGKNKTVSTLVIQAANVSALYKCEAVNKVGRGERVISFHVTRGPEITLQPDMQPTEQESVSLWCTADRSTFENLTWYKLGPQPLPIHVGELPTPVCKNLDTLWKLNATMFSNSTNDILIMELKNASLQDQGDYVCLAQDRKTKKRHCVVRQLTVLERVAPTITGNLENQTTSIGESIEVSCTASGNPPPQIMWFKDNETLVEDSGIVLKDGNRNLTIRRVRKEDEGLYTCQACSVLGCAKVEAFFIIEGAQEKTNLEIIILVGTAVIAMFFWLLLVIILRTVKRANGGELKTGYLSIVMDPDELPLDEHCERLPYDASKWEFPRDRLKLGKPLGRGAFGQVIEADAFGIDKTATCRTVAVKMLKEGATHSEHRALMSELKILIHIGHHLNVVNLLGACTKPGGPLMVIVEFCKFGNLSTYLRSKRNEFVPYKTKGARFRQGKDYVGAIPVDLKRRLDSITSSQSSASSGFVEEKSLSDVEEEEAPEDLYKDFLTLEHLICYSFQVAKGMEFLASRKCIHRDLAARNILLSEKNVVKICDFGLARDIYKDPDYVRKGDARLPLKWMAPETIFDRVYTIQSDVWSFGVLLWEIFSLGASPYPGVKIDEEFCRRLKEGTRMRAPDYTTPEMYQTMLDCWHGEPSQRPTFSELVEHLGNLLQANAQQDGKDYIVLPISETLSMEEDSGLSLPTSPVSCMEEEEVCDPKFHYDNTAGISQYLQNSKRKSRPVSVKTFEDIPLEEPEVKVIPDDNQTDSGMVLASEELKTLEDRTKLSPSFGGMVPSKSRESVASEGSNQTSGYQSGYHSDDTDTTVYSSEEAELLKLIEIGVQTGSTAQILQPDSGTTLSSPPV

The term IC50 denotes the midpoint of a concentration-inhibition curve. Broadly, the inhibition is the percentage by which the read-out fell short of the control. As for `O=C1NC(=O)/C(=C\c2ccc(OCC(=O)N3N=C(c4ccc(F)cc4)CC3c3ccco3)cc2)S1` (centres undefined), the IC50 is 0.88 µM in data set [1], above 50 µM in data set [2], above 50 µM in data set [3] and 7.6 µM in data set [4]. Also, the inhibition in data set [5] worked out at 56.7%. Besides, the half-maximal inhibitory concentration (IC50) at 96 h in data set [6] came to 0.7 µM.
Usually Tm stands for the temperature at which the thermal transition is half complete. Take `O=C1NC(=O)/C(=C\c2ccc(OCC(=O)N3N=C(c4ccccc4)CC3c3ccc(Cl)c(Cl)c3)cc2)S1` (centres undefined): the IC50 in data set [1] stood at 0.7 µM; in data set [2] it was 10 µM; in data set [3], 4.9 µM; in data set [4] it was 39 µM. Moreover, the Tm in data set [7] is 56.7 °C. In addition, the IC50 at 96 h in data set [6] was above 10 µM.
`O=C1NC(=O)/C(=C\c2ccc(OCC(=O)N3N=C(c4ccc(F)cc4)CC3c3ccc(Cl)c(Cl)c3)cc2)S1` (centres undefined): the IC50 in data set [1] amounted to 0.8 µM; in data set [2], 25 µM; in data set [3], 11 µM; in data set [4], 13 µM. The inhibition in data set [5] worked out at 22.4%. Moreover, in data set [7], the Tm amounted to 57.3 °C. In addition, in data set [6], the IC50 at 96 h amounted to 2 µM.
